Blank lines part the entries; values can stand above or below the compound they belong to.
Key:
[1] = Clearance in Sprague-Dawley rat at 2 mg/kg, iv and 10 mg/kg, po; format: ADME, organism-based; conditions: in vivo
Outline: (§1)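 Male Sprague-Dawley rats. IV dosing at 2 mg/kg in DMSO. Oral dosing at 10 mg/kg in 0.1% Tween-80/0.5% CMC/99.4% water. Reported: CL, Vss, t1/2 (terminal t1/2 where marked), MRT and oral F.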

[2] = Volume of distribution at steady state in Sprague-Dawley rat at 2 mg/kg, iv and 10 mg/kg, po; format: ADME, organism-based; conditions: in vivo, read-out: Vdss; outline: as §1
[3] = Terminal half life in Sprague-Dawley rat at 2 mg/kg, iv and 10 mg/kg, po; format: ADME, organism-based; conditions: in vivo, read-out: beta t1/2 (converted); outline: as §1
[4] = Oral bioavailability in Sprague-Dawley rat at 10 mg/kg; format: ADME, organism-based; conditions: in vivo; outline: as §1
[5] = Clearance in CD1 mouse at 2 mg/kg, iv and 10 mg/kg, po; format: ADME, organism-based; conditions: in vivo
Outline: (§2)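 Male CD1 mice. IV dosing at 2 mg/kg, formulated either in 20% captisol/80% water or in 10% dimethylacetamide/23% water/67% PEG 400. Oral dosing at 10 mg/kg, formulated either in 10% Pluronic F108/90% OraPlus or in 0.1% Tween-80/0.5% CMC in water. Reported: CL, Vss, t1/2 and oral F.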

[6] = Volume of distribution at steady state in CD1 mouse at 2 mg/kg, iv and 10 mg/kg, po; format: ADME, organism-based; conditions: in vivo, read-out: Vdss; outline: as §2
[7] = Half life in CD1 mouse at 2 mg/kg, iv and 10 mg/kg, po; format: ADME, organism-based; conditions: in vivo; outline: as §2
[8] = Oral bioavailability in CD1 mouse at 10 mg/kg; format: ADME, organism-based; conditions: in vivo; outline: as §2
[9] = test system: Plasma; assay: Free plasma concentration in po dosed mouse after 4 hrs; format: ADME, organism-based; conditions: in vivo
[10] = Plasma protein binding in po dosed mouse after 4 hrs; format: ADME, organism-based; conditions: read-out: PPB (converted)
[11] = in vivo; conditions: mouse, adipose tissue fat / plasma, po, 50 mg/kg
[12] = target: 11-beta-hydroxysteroid dehydrogenase 1 (Mus musculus, UniProt P50172); assay: Inhibition of mouse 11beta-HSD1 expressed in Escherichia coli using [3H]cortisone as substrate by scintillation proximity assay
[13] = Half life in Sprague-Dawley rat at 2 mg/kg, iv and 10 mg/kg, po; format: ADME, organism-based; conditions: in vivo; outline: as §1
[14] = test system: Mus musculus; assay: Ex vivo inhibition of 11beta-HSD1 in mouse adipose tissue at 10 mg/kg, po after 2 hrs; format: functional
Outline: (§3)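 Mice dosed orally at 10 or 30 mg/kg. Adipose 11β-HSD1 activity measured ex vivo as percent inhibition.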

[15] = test system: Mus musculus; assay: Ex vivo inhibition of 11beta-HSD1 in mouse adipose tissue at 10 mg/kg, po after 4 hrs; format: functional; outline: as §3
[16] = test system: Mus musculus; assay: Ex vivo inhibition of 11beta-HSD1 in mouse adipose tissue at 30 mg/kg, po after 2 hrs; format: functional; outline: as §3
[17] = test system: Mus musculus; assay: Ex vivo inhibition of 11beta-HSD1 in mouse adipose tissue at 30 mg/kg, po after 4 hrs; format: functional; outline: as §3
[18] = test system: Mus musculus; assay: Ex vivo inhibition of 11beta-HSD1 in mouse adipose tissue at 30 mg/kg, po after 6 hrs; format: functional; outline: as §3
[19] = test system: Mus musculus; assay: Ex vivo inhibition of 11beta-HSD1 in mouse adipose tissue at 30 mg/kg, po after 8 hrs; format: functional; outline: as §3
[20] = test system: Plasma; assay: Free plasma concentration in mouse at 30 mg/kg, po after 4 hrs; format: ADME, organism-based; design: dose 30 mg/kg, route oral; conditions: in vivo
Outline: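 Mice dosed orally at 30 mg/kg and sampled at 4 h. Free plasma concentration calculated from total plasma level using mouse plasma protein binding.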

[21] = Plasma protein binding in mouse at 30 mg/kg, po after 4 hrs; format: ADME, organism-based; design: dose 30 mg/kg, route oral; conditions: read-out: PPB (converted)
[22] = Drug uptake in mouse adipose tissue fat at 10 mg/kg, po after 2 hrs; format: ADME, organism-based; design: dose 10 mg/kg, route oral; conditions: read-out: Drug uptake
[23] = Drug uptake in mouse adipose tissue fat at 10 mg/kg, po after 4 hrs; format: ADME, organism-based; design: dose 10 mg/kg, route oral; conditions: read-out: Drug uptake
[24] = Drug uptake in mouse adipose tissue fat at 10 mg/kg, po after 6 hrs; format: ADME, organism-based; design: dose 10 mg/kg, route oral; conditions: read-out: Drug uptake
[25] = Drug uptake in mouse adipose tissue fat at 10 mg/kg, po after 8 hrs; format: ADME, organism-based; design: dose 10 mg/kg, route oral; conditions: read-out: Drug uptake
[26] = Drug uptake in mouse adipose tissue fat at 30 mg/kg, po after 2 hrs; format: ADME, organism-based; design: dose 30 mg/kg, route oral; conditions: read-out: Drug uptake
[27] = Drug uptake in mouse adipose tissue fat at 30 mg/kg, po after 4 hrs; format: ADME, organism-based; design: dose 30 mg/kg, route oral; conditions: read-out: Drug uptake
[28] = Drug uptake in mouse adipose tissue fat at 30 mg/kg, po after 6 hrs; format: ADME, organism-based; design: dose 30 mg/kg, route oral; conditions: read-out: Drug uptake
[29] = Drug uptake in mouse adipose tissue fat at 30 mg/kg, po after 8 hrs; format: ADME, organism-based; design: dose 30 mg/kg, route oral; conditions: read-out: Drug uptake
[30] = Plasma concentration in mouse at 10 mg/kg, po after 2 hrs; format: ADME, organism-based; design: dose 10 mg/kg, route oral
[31] = Plasma concentration in mouse at 10 mg/kg, po after 4 hrs; format: ADME, organism-based; design: dose 10 mg/kg, route oral
[32] = Plasma concentration in mouse at 10 mg/kg, po after 6 hrs; format: ADME, organism-based; design: dose 10 mg/kg, route oral
[33] = Plasma concentration in mouse at 10 mg/kg, po after 8 hrs; format: ADME, organism-based; design: dose 10 mg/kg, route oral
[34] = Plasma concentration in mouse at 30 mg/kg, po after 2 hrs; format: ADME, organism-based; design: dose 30 mg/kg, route oral
[35] = Plasma concentration in mouse at 30 mg/kg, po after 4 hrs; format: ADME, organism-based; design: dose 30 mg/kg, route oral
[36] = Plasma concentration in mouse at 30 mg/kg, po after 6 hrs; format: ADME, organism-based; design: dose 30 mg/kg, route oral
[37] = Plasma concentration in mouse at 30 mg/kg, po after 8 hrs; format: ADME, organism-based; design: dose 30 mg/kg, route oral

11-beta-hydroxysteroid dehydrogenase 1, sequence (P50172 whole entry): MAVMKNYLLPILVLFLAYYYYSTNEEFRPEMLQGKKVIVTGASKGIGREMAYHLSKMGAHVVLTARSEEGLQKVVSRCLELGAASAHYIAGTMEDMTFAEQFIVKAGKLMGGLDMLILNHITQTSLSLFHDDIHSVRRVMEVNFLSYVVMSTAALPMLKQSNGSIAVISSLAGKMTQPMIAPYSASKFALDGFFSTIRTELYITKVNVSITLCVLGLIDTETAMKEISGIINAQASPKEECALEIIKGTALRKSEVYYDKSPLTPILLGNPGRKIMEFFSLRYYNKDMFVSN

- clearance [1]: 19.3 mL/min/kg
- Vd [2]: 1.53 L/kg
- half-life [3]: 12.2 h
- bioavailability [4]: 34%
- clearance [5]: 55.2 mL/min/kg
- Vd [6]: 0.9 L/kg
- half-life [7]: 3.32 h
- bioavailability [8]: 31%
- Cp(f) [9]: 240 nM
- fraction unbound at 4 h [10]: 0.099
- Kp [11]: 1.34
SMILES: CC(C)[C@]1(C)SC(N[C@H]2C[C@@H]3CC[C@H]2C3)=NC1=O

- Ki [12]: 152 nM
- clearance [1]: 7.33 mL/min/kg
- Vd [2]: 0.97 L/kg
- half-life [13]: 2.17 h
- bioavailability [4]: 58%
- clearance [5]: 24.7 mL/min/kg
- Vd [6]: 1.43 L/kg
- half-life [7]: 5.72 h
- bioavailability [8]: > 100%
- Cp(f) [20]: 2100 nM
- fraction unbound at 4 h [21]: 0.591
- concentration at 2 h [22]: 980 nM
- concentration at 4 h [23]: 820 nM
- concentration at 6 h [24]: 220 nM
- concentration at 8 h [25]: 130 nM
- concentration at 2 h [26]: 4670 nM
- concentration at 4 h [27]: 980 nM
- concentration at 6 h [28]: 2020 nM
- concentration at 8 h [29]: 580 nM
- concentration at 2 h [30]: 4500 nM
- concentration at 4 h [31]: 1050 nM
- concentration at 6 h [32]: 380 nM
- concentration at 8 h [33]: 190 nM
- concentration at 2 h [34]: 19500 nM
- concentration at 4 h [35]: 3590 nM
- concentration at 6 h [36]: 1710 nM
- concentration at 8 h [37]: 390 nM
SMILES: CC(C)[C@]1(C)SC(N[C@H]2C[C@H]3C[C@@H]2C[C@@H]3O)=NC1=O
- inhibition in vivo at 10 mg/kg [14]: 38%
- inhibition in vivo at 10 mg/kg [15]: 31%
- inhibition in vivo at 30 mg/kg [16]: 51%
- inhibition in vivo at 30 mg/kg [17]: 46%
- inhibition in vivo at 30 mg/kg [18]: 36%
- inhibition in vivo at 30 mg/kg [19]: 36%

- Ki [12]: 181 nM
- clearance [1]: 12.3 mL/min/kg
- Vd [2]: 1.43 L/kg
- half-life [13]: 2.41 h
SMILES: CC(C)[C@]1(C)SC(N[C@H]2C[C@H]3C[C@@H]2C[C@H]3O)=NC1=O

- Ki [12]: 230 nM
SMILES: CC(C)[C@]1(C)SC(N[C@H]2C[C@H]3C[C@@H]2CC3=O)=NC1=O

- clearance [1]: 32 mL/min/kg
- Vd [2]: 0.53 L/kg
- half-life [13]: 0.24 h
- bioavailability [4]: 53%
SMILES: CC(C)(O)[C@]1(C)SC(N[C@H]2C[C@@H]3CC[C@H]2C3)=NC1=O

From ChEMBL document CHEMBL2021802, “Synthesis and Evaluation of the Metabolites of AMG 221, a Clinical Candidate for the Treatment of Type 2 Diabetes” (ACS Med Chem Lett, 2011)
